proKLK7 act = activators of human kallikrein-7 zymogen. purified proKLK7, EDANS-DABCYL substrate fluorescence; 100% is mature enzyme control, 0% vehicle. 370,000 tested, 0.9% active. activation, % at 7 µM. P49862;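 active = activation above the mean of all tested compounds plus 3 SD, computed per campaign excluding outliers beyond control limits, cut at about 13% in these data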
procasp3 activ = activates human procaspase-3; activation, % at 8.5 µM; AID 463141; 330,000 tested, 0.11% active; recombinant procaspase-3 D3A, Ac-DEVD-pNA absorbance 405 nm;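 active = activation above the mean of all tested compounds plus 3 SD, cut at about 21% in these data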
Target sequence (P42574 whole entry D9A/D28A/D175A): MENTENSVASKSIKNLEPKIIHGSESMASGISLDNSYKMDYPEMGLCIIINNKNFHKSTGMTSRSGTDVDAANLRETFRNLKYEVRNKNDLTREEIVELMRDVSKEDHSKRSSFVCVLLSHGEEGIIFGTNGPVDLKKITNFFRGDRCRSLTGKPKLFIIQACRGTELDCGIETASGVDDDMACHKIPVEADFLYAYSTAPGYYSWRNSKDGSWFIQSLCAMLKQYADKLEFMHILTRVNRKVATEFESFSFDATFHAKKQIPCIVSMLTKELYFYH
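Technique: 405 nm absorbance of p-nitroaniline, reads at 0 and 120 min; Test system: Procaspase-3 D3A mutant; Incubation: 1 h enzyme-compound preincubation, then 2 h substrate reaction, 25 °C; Repeats: singlicate, each compound tested once; Benchmarks: low control DMSO wells, high control DMSO plus 5 µM PC-3 D3A.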
proCasp7 act = activates human procaspase-7, counter-screen for procaspase-3 activators | P55210 | recombinant procaspase-7, Ac-DEVD-pNA absorbance 405 nm; D23A/D198A/D206A triple mutant, cannot self-cleave; scale: DMSO 0, 5 µM enzyme 100 | activation, % at 8.5 µM | 330,000 tested, 0.093% active | AID 463210;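 active = percent activation above the screen-wide mean plus 3 SD, cut at about 25% in these data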
Target sequence (P55210 whole entry D23A/D198A/D206A): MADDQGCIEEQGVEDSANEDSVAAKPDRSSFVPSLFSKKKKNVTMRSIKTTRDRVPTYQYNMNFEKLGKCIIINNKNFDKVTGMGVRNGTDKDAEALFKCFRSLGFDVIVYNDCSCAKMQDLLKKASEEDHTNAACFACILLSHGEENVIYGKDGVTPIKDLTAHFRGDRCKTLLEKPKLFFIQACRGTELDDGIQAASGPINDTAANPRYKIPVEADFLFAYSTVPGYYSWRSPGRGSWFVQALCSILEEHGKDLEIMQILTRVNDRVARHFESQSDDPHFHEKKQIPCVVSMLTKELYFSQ
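Test system: Procaspase-7 triple mutant (PC-7 D3A). Also added: Ac-DEVD-pNA substrate, 400 µM as added. Schedule: 1 h enzyme–compound preincubation and 2 h substrate reaction, both 25 °C. Signal: p-Nitroaniline absorbance at 405 nm, read at 0 and 120 min. Control set: low DMSO alone, high DMSO plus 5 µM PC-7.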
Neddyl block = cullin neddylation inhibition. P61081+Q13564. TR-FRET cullin neddylation, biochemical. calls only at 25 µM. 360,000 tested, 0.58% active. AID 651699; in the data active = inhibition above about 36%
Neddyl inh conf = confirmation of human cullin neddylation inhibitors | shares compounds with Neddyl block | TR-FRET cullin neddylation biochemical assay | calls only at 25 µM | 1,800 tested, 13% active | AID 652217; in the data active = inhibition above about 40%;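 also: neddylation substrate is the cullin 1 ring ligase complex with SKP2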
KLK7 act conf = confirmation of human kallikrein-7 zymogen activators | purified proKLK7, EDANS-DABCYL substrate fluorescence; scaled: vehicle 0, mature enzyme 100 | 3,200 tested, 68% active | activation, % at 7 µM | shares compounds with proKLK7 act | AID 686949;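 active = activation, as change over the incubation, above the mean of all tested compounds plus 3 SD, cut at about 13% in these data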
EDANS interfere = optically interferes with EDANS-DABCYL signal, flagging KLK7 hits; shares compounds with proKLK7 act; EDANS-DABCYL substrate fluorescence interference, no enzyme, 4 h; solvent 0%, active enzyme control 100%; activation, % at 7 µM; 3,200 tested, 80% active;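 active = activation above the all-compound mean plus 3 SD, ignoring values outside control-based bounds, cut at about 4.8% in these data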;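 also: value is the 4 h activation minus the activation read at time zero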
EDANS interf = optically interferes with EDANS-DABCYL fluorescence, kallikrein-7 activator counter-screen; EDANS-DABCYL peptide fluorescence interference, no enzyme; AID 720493; shares compounds with proKLK7 act; 250 tested, 20% active; EC50, µM;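 active = compounds that raise the fluorescence signal in this interference counterscreen, with EC50 at or below 10 µM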;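 also: intact quenched peptide substrate alone read at 355 nm excitation and 520 nm emission; signal is fluorescence gain from T0 to T4 after four hours at room temperature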
Large screens that a line does not name were inactive (follow-up assays come after a bar, where shown). Sampled rows, rich in hits. Any-hit rate of the full collection: about 1.6%.

Cc1ccc(-c2c(NC(=O)Nc3ccc(F)cc3)nc3ncccn23)cc1	none (no result: procasp3 activ, proCasp7 act, Neddyl block)
CC(=O)c1ccc(-c2ccc(C(=O)N(C)Cc3nc4ccccc4c(=O)[nH]3)o2)cc1	proKLK7 act 26, Neddyl block active | KLK7 act conf inactive | EDANS interfere inactive
O=C(O)c1cc2c(s1)-c1ccccc1CC2	none (not shown: Neddyl block)
COc1ccccc1N/N=C/c1c(CO)cnc(C)c1O	proKLK7 act 20.6 | KLK7 act conf 34.4 | EDANS interfere 39.0
O=C(Nc1ccc2c(c1)OCO2)c1cc(-c2ccc(O)cc2)on1	proKLK7 act 20, Neddyl block active | Neddyl inh conf active | KLK7 act conf 21 | EDANS interfere 14 | EDANS interf inactive
CCN(CC)CCNC(=O)c1ccc(NC(=O)c2cc(-c3ccco3)nc3ccccc23)cc1	proKLK7 act 31, Neddyl block active | Neddyl inh conf inactive | KLK7 act conf inactive | EDANS interfere inactive
COc1ccc(Cn2cc(CN(C)C3CN(Cc4cn(Cc5ccc(OC)cc5)nn4)S(=O)(=O)C3)nn2)cc1 (stereo not given)	none (no result: procasp3 activ, proCasp7 act)
CCN(CC)C(=O)c1cc2c(=O)n3ccccc3nc2s1	proKLK7 act 64.0 (not shown: Neddyl block) | KLK7 act conf 64.0 | EDANS interfere 82.2
CCCCN(C)C1=Nc2cccc3cccc1c23	proKLK7 act 60, Neddyl block active | Neddyl inh conf inactive | KLK7 act conf inactive | EDANS interfere 12
S=C(Nc1ccc(I)cc1)OC1CCC12CCC(c1ccccc1)CC2 (stereo not given)	none (no result: procasp3 activ, proCasp7 act, Neddyl block)
CCOC(=O)C1=CCN(S(=O)(=O)c2cccc(Cl)c2)C1c1cccc(Cl)c1 (stereo not given)	none (no result: procasp3 activ, proCasp7 act, Neddyl block)
COC(=O)C1C(O)=C(C=Nc2cccc3ccccc23)C(=O)CC1(C)C (stereo not given)	proKLK7 act 34, Neddyl block active | Neddyl inh conf active | KLK7 act conf 25 | EDANS interfere 23
COCCn1c(C)cc(/C=C(\C#N)C(=O)OCC(=O)Nc2ccc(S(N)(=O)=O)cc2)c1C	proKLK7 act 14, Neddyl block active (no result: procasp3 activ, proCasp7 act) | Neddyl inh conf active | KLK7 act conf inactive | EDANS interfere inactive
CCOC(=O)C1=C(C)NC(C)=C(C(=O)OCC)C1C(=O)OCC(=O)NCc1ccccc1	none (not shown: Neddyl block)
COc1cc(C(=O)Nc2cc(-c3cn4cccnc4n3)ccc2C)cc(OC)c1OC	proKLK7 act 47.3 (not shown: Neddyl block) | KLK7 act conf inactive | EDANS interfere inactive
C#CCN1CC(N(C)CCOC(=O)c2occ3ccccc23)CS1(=O)=O (stereo not given)	none (no result: procasp3 activ, proCasp7 act, Neddyl block)
CCOC(=O)c1cc2c(=O)n3ccccc3nc2n(CCOC)c1=NC(=O)c1ccncc1	proKLK7 act 24, Neddyl block active | Neddyl inh conf active | KLK7 act conf inactive | EDANS interfere 13
O=C(Nc1ccc(F)cc1)Nc1c(-c2ccccc2)nc2ncccn12	none (no result: procasp3 activ, proCasp7 act, Neddyl block)
COc1ccc(N2C(=O)C(CC(N)=O)N(NC(=O)CCc3ccccc3)C2=O)cc1 (stereo not given)	none
CCN(CC)C(=O)Cn1nc(-c2ccc(Cl)cc2)c2ccccc2c1=O	none
CCOc1ccc2oc(C(=O)OCC(=O)NCc3ccc(OC)cc3)c(C)c2c1	none
COC(=O)CSc1ccc2c(N)c(C(=O)OC)sc2c1	proKLK7 act 45, Neddyl block active | Neddyl inh conf active | KLK7 act conf 27 | EDANS interfere 29
COc1ccc(S[C@]2(C(=O)N3CCCC3)CC(=O)N(C(=O)c3ccccc3)[C@@H]2c2ccc(OC)cc2)cc1	none (no result: procasp3 activ, proCasp7 act, Neddyl block)
CC(C)C1Oc2cc3oc(=O)ccc3cc2C1=O (stereo not given)	proKLK7 act 35, Neddyl block active | Neddyl inh conf inactive | KLK7 act conf 29 | EDANS interfere 27
COc1ccc(C(=O)Nc2ccc(NC(=O)c3cccs3)c(OC)c2)cc1Cl	none (not shown: Neddyl block)
Nc1nsc2ccccc12	none
O=C(Nc1c(-c2ccc(F)cc2)nc2ncccn12)C1CC1	proKLK7 act 25 (no result: procasp3 activ, proCasp7 act, Neddyl block) | KLK7 act conf 36 | EDANS interfere 38
CS(=O)(=O)N1CCC(C(=O)Nc2ccc(Cl)cc2Cl)CC1	none (no result: procasp3 activ, proCasp7 act)
COc1ccc(-c2cc(C(=O)OCC(=O)N(C)C)c3ccccc3n2)cc1	proKLK7 act 50.4 | KLK7 act conf 38.7 | EDANS interfere 42.6
Cc1cccn2c(=O)c3cc(C(=O)NCCCOC(C)C)sc3nc12	none (not shown: Neddyl block)
Cn1c(=O)c2nc(NCc3ccccc3)cnc2n(C)c1=O	proKLK7 act 15, Neddyl block active | Neddyl inh conf active | KLK7 act conf 30 | EDANS interfere 40
Cc1ccccc1N1C(=O)CC(N(O)c2ccccc2)C1=O (stereo not given)	proKLK7 act 363 | KLK7 act conf 317 | EDANS interfere 330
S=C(NCc1cccc(Cl)c1)OC1CCC12CCC(c1ccccc1)CC2 (stereo not given)	none (no result: procasp3 activ, proCasp7 act, Neddyl block)
Cc1ccc(S(=O)(=O)c2c(N)n(NC(=O)c3ccco3)c3nc4ccccc4nc23)cc1	proKLK7 act 45.5 (not shown: Neddyl block) | KLK7 act conf inactive | EDANS interfere 6.0
CNc1nc(NC)c2cn[nH]c2n1	none (no result: procasp3 activ, proCasp7 act)
CN(c1ccccc1)S(=O)(=O)c1cccc(NC(=O)C2=NN(c3ccccc3)C(=O)CC2)c1	proKLK7 act 53, Neddyl block active | Neddyl inh conf inactive | KLK7 act conf inactive | EDANS interfere 8.6
CCCN(CCC)CC(=O)Nc1cccc2c1OCO2	none
CCOC(=O)c1cnc2c(C(=O)OC)cccc2c1NCc1ccco1	proKLK7 act 14, Neddyl block active | Neddyl inh conf inactive | KLK7 act conf 15 | EDANS interfere 7.3 | EDANS interf inactive
CCOC(=O)c1cc2c(=O)n3ccccc3nc2n(C(C)C)c1=NC(=O)c1ccncc1	proKLK7 act 37, Neddyl block active | Neddyl inh conf active | KLK7 act conf 56 | EDANS interfere 62
COc1ccc(CCNC(=O)c2cc3c(=O)n4ccccc4nc3n(CCCN3CCOCC3)c2=N)cc1	none
CCCOc1ccc(N2C(=O)CC(N(Cc3ccccc3)N=O)C2=O)cc1 (stereo not given)	none
COc1cccc(N=c2oc3cc(O)ccc3cc2C(=O)NCC2CCCO2)c1 (stereo not given)	proKLK7 act 66, Neddyl block active | Neddyl inh conf inactive | KLK7 act conf inactive | EDANS interfere 6.5
